ChEMBL document CHEMBL5058577, “EUbOPEN Chemogenomics Library 2 (Multiplex)” (2022)

Tested on: HEK-293T
Experiment: Multiplex assay against HEK293T
Format: toxicity, cell-based
Conditions: human
Summary of the method: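 Imaging took place on a CQ1 microscope at 37°C and 5% CO2 once compound had been added to live cells stained at seeding with Hoechst33342, BioTracker Green Microtubule Cytoskeleton Dye, MitoTracker Red and Annexin V Alexa Fluor 680. CellPathfinder machine-learning gating classed cells as Hoechst high-intensity objects or normal cells, classed normal cells as having healthy, pyknosed or fragmented nuclei, and classed pyknosed cells as mitotic or apoptotic. Tubulin, mitochondrial-mass and membrane-permeability phenotypes are per cents of the healthy-nucleus cells.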

[1] = 12 h, 1 µM, compound concentration 1 uM, replicate 1
[2] = 12 h, 1 µM, compound concentration 1 uM, replicate 2
[3] = 12 h, 10 µM, compound concentration 10 uM, replicate 1
[4] = 12 h, 10 µM, compound concentration 10 uM, replicate 2
[5] = 24 h, 1 µM, compound concentration 1 uM, replicate 1
[6] = 24 h, 1 µM, compound concentration 1 uM, replicate 2
[7] = 24 h, 10 µM, compound concentration 10 uM, replicate 1
[8] = 24 h, 10 µM, compound concentration 10 uM, replicate 2
[9] = 48 h, 1 µM, compound concentration 1 uM, replicate 1
[10] = 48 h, 1 µM, compound concentration 1 uM, replicate 2
[11] = 48 h, 10 µM, compound concentration 10 uM, replicate 1
[12] = 48 h, 10 µM, compound concentration 10 uM, replicate 2

## COc1ccc2c(c1)C(C(=O)N(Cc1ccc(N(C)C)cc1)c1ccc(C(C)C)cc1)CCC2.Cl (stereo not drawn)
[1]
  Population Apoptotic (%): 30%
  Population Fragmented Nuclei (%): 6%
  Population Healthy Nuclei (%): 80%
  Population Hoechst High Intensity Objects (%): 7%
  Population Membrane Permeable-Phenotype (%): 0%
  Population Mitochondria Different-Phenotype (%): 39%
  Population Mitotic Cells (%): 70%
  Population Normal (%): 92%
  Population Pyknosed Nuclei (%): 13%
  Population Tubulin-Different-Phenotype (%): 27%
  Total Cell Count: 413
[2]
  Population Apoptotic (%): 43%
  Population Fragmented Nuclei (%): 5%
  Population Healthy Nuclei (%): 79%
  Population Hoechst High Intensity Objects (%): 4%
  Population Mitochondria Different-Phenotype (%): 61%
  Population Mitotic Cells (%): 56%
  Population Normal (%): 95%
  Population Pyknosed Nuclei (%): 14%
  Population Tubulin-Different-Phenotype (%): 23%
  Total Cell Count: 330
[3]
  Population Apoptotic (%): 60%
  Population Fragmented Nuclei (%): 9%
  Population Healthy Nuclei (%): 78%
  Population Hoechst High Intensity Objects (%): 10%
  Population Membrane Permeable-Phenotype (%): 0%
  Population Mitochondria Different-Phenotype (%): 60%
  Population Mitotic Cells (%): 39%
  Population Normal (%): 89%
  Population Pyknosed Nuclei (%): 11%
  Population Tubulin-Different-Phenotype (%): 64%
  Total Cell Count: 383
[4]
  Population Apoptotic (%): 63%
  Population Fragmented Nuclei (%): 4%
  Population Healthy Nuclei (%): 77%
  Population Hoechst High Intensity Objects (%): 6%
  Population Mitochondria Different-Phenotype (%): 75%
  Population Mitotic Cells (%): 36%
  Population Normal (%): 93%
  Population Pyknosed Nuclei (%): 17%
  Population Tubulin-Different-Phenotype (%): 57%
  Total Cell Count: 361
[5]
  Population Apoptotic (%): 31%
  Population Fragmented Nuclei (%): 9%
  Population Healthy Nuclei (%): 81%
  Population Hoechst High Intensity Objects (%): 3%
  Population Membrane Permeable-Phenotype (%): 0%
  Population Mitochondria Different-Phenotype (%): 20%
  Population Mitotic Cells (%): 68%
  Population Normal (%): 96%
  Population Pyknosed Nuclei (%): 8%
  Population Tubulin-Different-Phenotype (%): 13%
  Total Cell Count: 567
[6]
  Population Apoptotic (%): 60%
  Population Fragmented Nuclei (%): 7%
  Population Healthy Nuclei (%): 79%
  Population Hoechst High Intensity Objects (%): 6%
  Population Mitochondria Different-Phenotype (%): 33%
  Population Mitotic Cells (%): 40%
  Population Normal (%): 93%
  Population Pyknosed Nuclei (%): 13%
  Population Tubulin-Different-Phenotype (%): 11%
  Total Cell Count: 399
[7]
  Population Apoptotic (%): 35%
  Population Fragmented Nuclei (%): 9%
  Population Healthy Nuclei (%): 73%
  Population Hoechst High Intensity Objects (%): 10%
  Population Membrane Permeable-Phenotype (%): 1%
  Population Mitochondria Different-Phenotype (%): 51%
  Population Mitotic Cells (%): 64%
  Population Normal (%): 89%
  Population Pyknosed Nuclei (%): 17%
  Population Tubulin-Different-Phenotype (%): 70%
  Total Cell Count: 409
[8]
  Population Apoptotic (%): 45%
  Population Fragmented Nuclei (%): 7%
  Population Healthy Nuclei (%): 76%
  Population Hoechst High Intensity Objects (%): 6%
  Population Membrane Permeable-Phenotype (%): 0%
  Population Mitochondria Different-Phenotype (%): 60%
  Population Mitotic Cells (%): 55%
  Population Normal (%): 93%
  Population Pyknosed Nuclei (%): 16%
  Population Tubulin-Different-Phenotype (%): 60%
  Total Cell Count: 389
[9]
  Population Apoptotic (%): 20%
  Population Fragmented Nuclei (%): 12%
  Population Healthy Nuclei (%): 80%
  Population Hoechst High Intensity Objects (%): 1%
  Population Membrane Permeable-Phenotype (%): 1%
  Population Mitochondria Different-Phenotype (%): 10%
  Population Mitotic Cells (%): 79%
  Population Normal (%): 98%
  Population Pyknosed Nuclei (%): 6%
  Population Tubulin-Different-Phenotype (%): 10%
  Total Cell Count: 968
[10]
  Population Apoptotic (%): 46%
  Population Healthy Nuclei (%): 81%
  Population Hoechst High Intensity Objects (%): 4%
  Population Membrane Permeable-Phenotype (%): 0%
  Population Mitochondria Different-Phenotype (%): 17%
  Population Mitotic Cells (%): 53%
  Population Normal (%): 95%
  Population Tubulin-Different-Phenotype (%): 15%
  Total Cell Count: 631
[11]
  Population Apoptotic (%): 59%
  Population Fragmented Nuclei (%): 15%
  Population Healthy Nuclei (%): 75%
  Population Hoechst High Intensity Objects (%): 9%
  Population Membrane Permeable-Phenotype (%): 6%
  Population Mitochondria Different-Phenotype (%): 25%
  Population Mitotic Cells (%): 40%
  Population Normal (%): 90%
  Population Pyknosed Nuclei (%): 9%
  Population Tubulin-Different-Phenotype (%): 53%
  Total Cell Count: 558
[12]
  Population Apoptotic (%): 36%
  Population Fragmented Nuclei (%): 11%
  Population Healthy Nuclei (%): 79%
  Population Hoechst High Intensity Objects (%): 3%
  Population Membrane Permeable-Phenotype (%): 2%
  Population Mitochondria Different-Phenotype (%): 24%
  Population Mitotic Cells (%): 63%
  Population Normal (%): 96%
  Population Pyknosed Nuclei (%): 8%
  Population Tubulin-Different-Phenotype (%): 50%
  Total Cell Count: 482

## Cc1nc2ccc(Oc3ccc(F)cc3)cc2c(=O)n1C[C@H]1CCCN(C(C)C)C1.Cl
[1]
  Population Apoptotic (%): 40%
  Population Fragmented Nuclei (%): 7%
  Population Healthy Nuclei (%): 80%
  Population Hoechst High Intensity Objects (%): 6%
  Population Membrane Permeable-Phenotype (%): 0%
  Population Mitochondria Different-Phenotype (%): 50%
  Population Mitotic Cells (%): 60%
  Population Normal (%): 93%
  Population Pyknosed Nuclei (%): 11%
  Population Tubulin-Different-Phenotype (%): 42%
  Total Cell Count: 381
[2]
  Population Apoptotic (%): 61%
  Population Fragmented Nuclei (%): 5%
  Population Healthy Nuclei (%): 70%
  Population Hoechst High Intensity Objects (%): 27%
  Population Mitochondria Different-Phenotype (%): 69%
  Population Mitotic Cells (%): 38%
  Population Normal (%): 72%
  Population Pyknosed Nuclei (%): 24%
  Population Tubulin-Different-Phenotype (%): 34%
  Total Cell Count: 204
[3]
  Population Apoptotic (%): 54%
  Population Fragmented Nuclei (%): 7%
  Population Healthy Nuclei (%): 78%
  Population Hoechst High Intensity Objects (%): 17%
  Population Membrane Permeable-Phenotype (%): 0%
  Population Mitochondria Different-Phenotype (%): 81%
  Population Mitotic Cells (%): 45%
  Population Normal (%): 82%
  Population Pyknosed Nuclei (%): 13%
  Population Tubulin-Different-Phenotype (%): 76%
  Total Cell Count: 405
[4]
  Population Apoptotic (%): 61%
  Population Fragmented Nuclei (%): 8%
  Population Healthy Nuclei (%): 74%
  Population Hoechst High Intensity Objects (%): 20%
  Population Mitochondria Different-Phenotype (%): 94%
  Population Mitotic Cells (%): 38%
  Population Normal (%): 79%
  Population Pyknosed Nuclei (%): 17%
  Population Tubulin-Different-Phenotype (%): 73%
  Total Cell Count: 310
[5]
  Population Apoptotic (%): 31%
  Population Fragmented Nuclei (%): 11%
  Population Healthy Nuclei (%): 80%
  Population Hoechst High Intensity Objects (%): 4%
  Population Membrane Permeable-Phenotype (%): 0%
  Population Mitochondria Different-Phenotype (%): 36%
  Population Mitotic Cells (%): 68%
  Population Normal (%): 95%
  Population Pyknosed Nuclei (%): 8%
  Population Tubulin-Different-Phenotype (%): 27%
  Total Cell Count: 553
[6]
  Population Apoptotic (%): 37%
  Population Healthy Nuclei (%): 72%
  Population Hoechst High Intensity Objects (%): 22%
  Population Mitochondria Different-Phenotype (%): 52%
  Population Mitotic Cells (%): 62%
  Population Normal (%): 77%
  Population Pyknosed Nuclei (%): 16%
  Population Tubulin-Different-Phenotype (%): 20%
  Total Cell Count: 281
[7]
  Population Apoptotic (%): 49%
  Population Fragmented Nuclei (%): 10%
  Population Healthy Nuclei (%): 73%
  Population Hoechst High Intensity Objects (%): 12%
  Population Membrane Permeable-Phenotype (%): 3%
  Population Mitochondria Different-Phenotype (%): 67%
  Population Mitotic Cells (%): 50%
  Population Normal (%): 87%
  Population Pyknosed Nuclei (%): 15%
  Population Tubulin-Different-Phenotype (%): 70%
  Total Cell Count: 525
[8]
  Population Apoptotic (%): 68%
  Population Fragmented Nuclei (%): 11%
  Population Healthy Nuclei (%): 75%
  Population Hoechst High Intensity Objects (%): 23%
  Population Membrane Permeable-Phenotype (%): 0%
  Population Mitochondria Different-Phenotype (%): 88%
  Population Mitotic Cells (%): 31%
  Population Normal (%): 76%
  Population Pyknosed Nuclei (%): 12%
  Population Tubulin-Different-Phenotype (%): 68%
  Total Cell Count: 334
[9]
  Population Apoptotic (%): 27%
  Population Fragmented Nuclei (%): 19%
  Population Healthy Nuclei (%): 75%
  Population Hoechst High Intensity Objects (%): 1%
  Population Membrane Permeable-Phenotype (%): 1%
  Population Mitochondria Different-Phenotype (%): 22%
  Population Mitotic Cells (%): 72%
  Population Normal (%): 98%
  Population Pyknosed Nuclei (%): 5%
  Population Tubulin-Different-Phenotype (%): 14%
  Total Cell Count: 901
[10]
  Population Apoptotic (%): 60%
  Population Fragmented Nuclei (%): 13%
  Population Healthy Nuclei (%): 80%
  Population Hoechst High Intensity Objects (%): 7%
  Population Membrane Permeable-Phenotype (%): 0%
  Population Mitochondria Different-Phenotype (%): 36%
  Population Mitotic Cells (%): 39%
  Population Normal (%): 92%
  Population Pyknosed Nuclei (%): 6%
  Total Cell Count: 380
[11]
  Population Apoptotic (%): 47%
  Population Fragmented Nuclei (%): 15%
  Population Healthy Nuclei (%): 74%
  Population Hoechst High Intensity Objects (%): 11%
  Population Membrane Permeable-Phenotype (%): 2%
  Population Mitochondria Different-Phenotype (%): 60%
  Population Mitotic Cells (%): 52%
  Population Normal (%): 88%
  Population Pyknosed Nuclei (%): 9%
  Population Tubulin-Different-Phenotype (%): 62%
  Total Cell Count: 754
[12]
  Population Apoptotic (%): 67%
  Population Fragmented Nuclei (%): 17%
  Population Healthy Nuclei (%): 72%
  Population Hoechst High Intensity Objects (%): 22%
  Population Membrane Permeable-Phenotype (%): 0%
  Population Mitochondria Different-Phenotype (%): 69%
  Population Mitotic Cells (%): 32%
  Population Normal (%): 78%
  Population Tubulin-Different-Phenotype (%): 58%
  Total Cell Count: 459
